The record followed here is PubChem BioAssay.

Molecules are shown by their SMILES. Calls of active or inactive are those of the source.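 The calls were made as follows, unless noted: active = visually confirmed hit in the image check and inhibition above 20%; inconclusive = visually confirmed hit but inhibition not above 20%; inactive = no visual hit in the image check.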

Experiment [1] in a line: inhibitors of TNFa-induced NFkB p65 translocation, primary screen, imaging, HUVEC, MLSMR starter and 10KST1 sets (AID 438;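 active = inhibition above 20% together with a positive visual image hit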;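 also: compound added about 3h40 before a 20 min TNFalpha stimulation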;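 as to inhibition: signal is the nuclear over cytoplasmic p65 intensity ratio per well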). The note with it: HUVEC TNFa-induced p65 nuclear translocation; cell count: measured here: nuclei count (cytotoxicity indicator), at 2.08 µM; inhibition: at 2 µM, stronger effect = higher value, 0% TNFa-plus-vehicle, 100% no-TNFa wells.
The nature of experiment [2]: inhibitors of mutant huntingtin aggregation, primary screen, imaging, exon1htt(103Q)mCFP cells, high-content imaging (AID 483;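 active = visual image review flags a hit and inhibition of aggregation exceeds 20%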;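 also: compound exposure lasted 3 days before fixation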;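 as to nuclei count: percent of the per-plate median nuclei count of sample wells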). Particulars: exon1htt(103Q)mCFP cell line, aggregate imaging, at 2 µM; inhibition of aggregation: stronger effect = higher value; nuclei count: measured here: cell count, toxicity.
Experiment [3] can be described thus: inhibitors of E-selectin induction by TNFa, primary screen, imaging, HUVEC, immunofluorescence, MLSMR starter and 10KST1 sets (AID 487).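 As to inhibition: signal is fraction of cell area covered by stained E-selectin grains.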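 As to nuclei count: 100% = median nuclei count of all wells on the same plate.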 The note with it: HUVEC TNFalpha-induced E-selectin immunofluorescence imaging, at 2 µM; inhibition: stronger effect = higher value; nuclei count: measured here: cell number, toxicity.
In experiment [4] the target is Voltage-gated potassium channel subunit beta-2 (Rattus norvegicus) (UniProt P62483). The experiment is described as follows: KvBeta enzyme negative modulators, primary screen, biochemical, NADPH fluorescence (AID 622;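 active = fluorescence slope higher than the sample average by over 3 SD, cut at about -0.22 in these data, passing the limit was not always enough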;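 also: slope of raw intensity against log time taken from 70 to 1610 s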). Particulars: recombinant KvBeta, 4-cyanobenzaldehyde reduction, at 10 µM, stronger effect = higher value.
The target is the same in experiment [5]. The experiment is described as follows: KvBeta positive modulators, primary screen, biochemical, NADPH fluorescence (AID 623;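 active = NADPH fluorescence slope more negative than the mean of all samples by about 3 SD, 99.7% confidence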;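 also: fluorescence intensity change per second fitted from 20 to 320 s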). The note with it: Recombinant KvBeta, NADPH fluorescence decrease slope, 10 min; at 10 µM; stronger effect = lower value.
Experiment [6] concerns the target Muscarinic acetylcholine receptor M4 (Homo sapiens) (UniProt P08173). Nature of the experiment: compounds altering M4/GIRK thallium flux, either direction, primary screen, M4 allosteric agonist project, cell-based, HEK293 M4/GIRK, BTC-AM (AID 625;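 active = fluorescence slope after compound addition differing from the mean of all tested samples at 99.7% confidence, mostly higher but some lower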;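 also: thallium influx through GIRK channels coupled to M4 in HEK293 cells with BTC-AM dye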). Particulars: at 10 µM, actives lie on both sides. In short, it runs like this:
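System: HEK293 cells with M4 receptor and GIRK channels | Incubation: Cells overnight at 37 °C, BTC-AM loading 1 h, reads 2 min total | Technique: Kinetic BTC-AM fluorescence sampled at 1 Hz, 10 s pre-addition baseline | Measure: Post-addition slope, 15–24 s, of baseline-normalized fluorescence | Control set: Carbachol positive, DMSO negative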

Experiment [7] is described as follows: inhibitors of Sendai virus-induced IRF3 signaling, primary screen, TLR/RLR signaling modifier project, cell-based, Sendai virus stimulus, luciferase, 10K MLSCN set (AID 602276;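 active = inhibition at or above 50% at 10 µM; inactive = inhibition below 50%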;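 also: firefly luciferase from ISG56 promoter only with Renilla not read in this screen; 0% = Sendai virus plus DMSO and 100% = medium plus DMSO without virus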). The note with it: HEK293 RL24 IRF3 luciferase reporter, at 10 µM, stronger effect = higher value. For orientation: A reporter such as luciferase makes a cellular process visible.
The nature of experiment [8]: inhibitors of poly I:C-induced TLR3 signaling, primary screen, cell-based, poly I:C stimulus, luciferase, 10K MLSCN set (AID 602277;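 active = inhibition of the reporter signal at or above 50%; inactive = inhibition below 50%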). The note with it: HEK293-TLR3 RL24 IRF3 luciferase reporter, at 10 µM, stronger effect = higher value.

Sequence of Voltage-gated potassium channel subunit beta-2 (Rattus norvegicus) (P62483 whole entry, looked up): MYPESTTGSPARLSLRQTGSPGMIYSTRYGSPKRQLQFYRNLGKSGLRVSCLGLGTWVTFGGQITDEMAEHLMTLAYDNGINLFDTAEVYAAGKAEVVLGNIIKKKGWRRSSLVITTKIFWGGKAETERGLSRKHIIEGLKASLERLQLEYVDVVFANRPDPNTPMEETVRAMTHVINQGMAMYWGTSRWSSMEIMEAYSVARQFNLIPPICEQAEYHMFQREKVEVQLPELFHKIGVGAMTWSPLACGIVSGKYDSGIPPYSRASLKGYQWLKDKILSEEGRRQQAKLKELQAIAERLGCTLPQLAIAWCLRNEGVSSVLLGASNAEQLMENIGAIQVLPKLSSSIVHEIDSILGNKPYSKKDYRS
Sequence of Muscarinic acetylcholine receptor M4 (Homo sapiens) (P08173 whole entry, looked up): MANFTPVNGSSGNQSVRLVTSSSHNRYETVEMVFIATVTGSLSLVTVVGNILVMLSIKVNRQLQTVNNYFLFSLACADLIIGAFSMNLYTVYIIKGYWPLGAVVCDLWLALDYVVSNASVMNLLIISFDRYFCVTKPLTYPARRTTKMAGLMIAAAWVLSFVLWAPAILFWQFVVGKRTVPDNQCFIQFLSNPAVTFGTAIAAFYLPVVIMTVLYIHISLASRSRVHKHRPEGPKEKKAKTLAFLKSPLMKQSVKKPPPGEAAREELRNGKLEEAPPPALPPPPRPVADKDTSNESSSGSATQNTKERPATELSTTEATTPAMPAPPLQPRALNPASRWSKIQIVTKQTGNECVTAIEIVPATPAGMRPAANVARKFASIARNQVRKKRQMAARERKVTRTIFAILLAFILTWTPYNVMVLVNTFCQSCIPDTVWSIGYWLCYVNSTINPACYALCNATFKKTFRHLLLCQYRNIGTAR

Broadly, the inhibition is the relative decrease from the control value, in per cent. Consider `COc1ccc(Br)cc1S(=O)(=O)N1CCOCC1`, for which the cell count in experiment [1] amounted to 336. For the same compound, the inhibition in experiment [1] was 5% (inactive); in experiment [3] it was -6.1% (inactive); in experiment [7], 17.4% (inactive); in experiment [8] it was 16.5% (inactive). For the same compound, the inhibition of aggregation in experiment [2] is -25.8% (inactive). Further, the nuclei count in experiment [2] amounted to 119%; in experiment [3], 113%. Moreover, the fluorescence slope in experiment [4] was -0.462 (inactive); in experiment [6], 0.00557 (inactive). Besides, the NADPH fluorescence slope in experiment [5] was -3.5e-05 (inactive).

For `Cc1cc(NC(=O)Cn2cnc3c(cnn3C(C)(C)C)c2=O)no1`, the cell count in experiment [1] was 645. The inhibition in experiment [1] was 1.1% (inactive); in experiment [3], 7% (inactive); in experiment [7] it was -18.6% (inactive); in experiment [8], -0.822% (inactive). The inhibition of aggregation in experiment [2] is -5.1% (inactive). For the same compound, the nuclei count was 113% in experiment [2] and 102% in experiment [3]. Besides, the fluorescence slope is -0.573 (inactive) in experiment [4] and 0.00541 (inactive) in experiment [6]. For the same compound, in experiment [5], the NADPH fluorescence slope was -3.1e-05 (inactive).

Consider `CC(=O)N1CCC2(CC1)CC(=O)c1cc(OCC(=O)NCc3ccc(C)cc3)ccc1O2`, for which the cell count in experiment [1] turned out to be 314. In addition, the inhibition is -4.7% (inactive) in experiment [1], -5% (inactive) in experiment [3], 6.64% (inactive) in experiment [7] and 5.97% (inactive) in experiment [8]. The inhibition of aggregation in experiment [2] is 2.5% (inactive). For the same compound, the nuclei count is 78.3% in experiment [2] and 119% in experiment [3]. Further, the fluorescence slope is -0.0682 (inactive) in experiment [4] and 0.00521 (inactive) in experiment [6]. The NADPH fluorescence slope in experiment [5] is -3.2e-06 (inactive).

Regarding `c1ccc(-n2nnnc2OCCOc2nnnn2-c2ccccc2)cc1`, the cell count in experiment [1] was 172. Moreover, the inhibition in experiment [1] is -10.5% (inactive); in experiment [3], -5.3% (inactive); in experiment [7] it was 14.3% (inactive); in experiment [8], 23.8% (inactive). In addition, the inhibition of aggregation in experiment [2] was 11.5% (inactive). The nuclei count was determined as 102% in experiment [2] and 83.1% in experiment [3]. In addition, the fluorescence slope in experiment [4] is -0.562 (inactive); in experiment [6] it was 0.00376 (inactive). The NADPH fluorescence slope in experiment [5] is -6.2e-05 (inactive).

As for `CCOc1ccc(Cl)cc1S(=O)(=O)N1CCCC1`, the cell count in experiment [1] turned out to be 208. Besides, the inhibition in experiment [1] was 1.4% (inactive); in experiment [3], -46.5% (inactive); in experiment [7], 17% (inactive); in experiment [8] it was 15.8% (inactive). Moreover, the inhibition of aggregation in experiment [2] was 0.2% (inactive). In addition, the nuclei count in experiment [2] is 101%; in experiment [3], 122%. The figures for the fluorescence slope in experiment [4] and in experiment [6] were -0.453 (inactive) and 0.00537 (inactive), respectively. The NADPH fluorescence slope in experiment [5] is 2.4e-05 (inactive).

`COc1ccccc1C(=O)Nc1ccccc1C(=O)N1CCCC1`: in experiment [1], the cell count came to 675. Also, the inhibition in experiment [1] was -6.5% (inactive); in experiment [3], -95.5% (inactive); in experiment [7], 15.4% (inactive); in experiment [8], 17% (inactive). Further, the inhibition of aggregation in experiment [2] was -2.4% (inactive). The nuclei count worked out at 108% in experiment [2] and 115% in experiment [3]. For the same compound, the fluorescence slope in experiment [4] was -0.583 (inactive); in experiment [6], 0.00691 (inactive). In addition, the NADPH fluorescence slope in experiment [5] was -5.2e-05 (inactive).

`CCOC(=O)c1cnc(-n2nc(C)cc2C)nc1Nc1ccc(N(C)C)cc1`: the cell count in experiment [1] is 603. Further, the inhibition was -15.5% (inactive) in experiment [1], -51.8% (inactive) in experiment [3], 4.06% (inactive) in experiment [7] and 4.11% (inactive) in experiment [8]. Further, the inhibition of aggregation in experiment [2] is 30.6% (inactive). Moreover, the nuclei count in experiment [2] worked out at 84%; in experiment [3], 88.2%. In addition, the fluorescence slope in experiment [4] was -0.574 (inactive); in experiment [6], 0.00563 (inactive). For the same compound, in experiment [5], the NADPH fluorescence slope was -4.7e-05 (inactive).

`COCC(=O)NC(c1ccccc1)c1ccccc1`: in experiment [1], the cell count was determined as 336. The inhibition is 9.4% (inactive) in experiment [1], -13.4% (inactive) in experiment [3], 14.6% (inactive) in experiment [7] and 19.5% (inactive) in experiment [8]. For the same compound, the inhibition of aggregation in experiment [2] is 4.5% (inactive). In addition, the figures for the nuclei count in experiment [2] and in experiment [3] were 100% and 122%, respectively. The results for the fluorescence slope in experiment [4] and in experiment [6] were -0.561 (inactive) and 0.00683 (inactive), respectively. Besides, the NADPH fluorescence slope in experiment [5] was -7e-05 (inactive).

In the case of `COCCNc1nc(SCC(=O)N2CCN(c3ccccc3)CC2)nc2ccccc12`, the cell count in experiment [1] worked out at 462. The inhibition in experiment [1] was 4.1% (inactive); in experiment [3] it was -188% (inactive); in experiment [7], -2.13% (inactive); in experiment [8] it was 8.34% (inactive). The inhibition of aggregation in experiment [2] is -53.8% (inactive). The results for the nuclei count in experiment [2] and in experiment [3] were 70.8% and 105%, respectively. Further, the fluorescence slope in experiment [4] was -0.395 (inactive); in experiment [6], 0.0054 (inactive). Also, the NADPH fluorescence slope in experiment [5] was 4.2e-05 (inactive).

As for `COc1ccc2c(-c3cccnc3)cc(=O)[nH]c2c1`, the cell count in experiment [1] turned out to be 363. For the same compound, the inhibition was 4.3% (inactive) in experiment [1], 36.3% (inactive) in experiment [3], 13.4% (inactive) in experiment [7] and 26.1% (inactive) in experiment [8]. In addition, the inhibition of aggregation in experiment [2] was -5.5% (inactive). For the same compound, the results for the nuclei count in experiment [2] and in experiment [3] were 84.5% and 79.4%, respectively. Also, the fluorescence slope in experiment [4] was -0.39 (inactive); in experiment [6], 0.00553 (inactive). Besides, in experiment [5], the NADPH fluorescence slope is -9.1e-05 (inactive).

Consider `Cc1ccc(S(=O)(=O)N2CCOCC2)cc1C(=O)Nc1ccccn1`, for which, in experiment [1], the cell count stood at 542. In addition, the inhibition is -49% (inactive) in experiment [1], -75.1% (inactive) in experiment [3], 7.52% (inactive) in experiment [7] and 12% (inactive) in experiment [8]. Besides, the inhibition of aggregation in experiment [2] is -23.1% (inactive). Further, the nuclei count is 106% in experiment [2] and 111% in experiment [3]. The fluorescence slope in experiment [4] was -0.346 (inactive); in experiment [6] it was 0.00587 (inactive). For the same compound, in experiment [5], the NADPH fluorescence slope is -3.9e-05 (inactive).

Consider `O=C(CSc1nnc2sc3ccccc3n12)c1ccco1`, for which the cell count in experiment [1] was 308. The inhibition in experiment [1] was 1.9% (inactive); in experiment [3] it was 19.6% (inactive); in experiment [7], -17.8% (inactive); in experiment [8], -83.7% (inactive). The inhibition of aggregation in experiment [2] was 23.4% (inactive). Also, the nuclei count in experiment [2] was found to be 83.3%; in experiment [3] it was 91.6%. Further, the fluorescence slope in experiment [4] is -0.293 (inactive); in experiment [6] it was 0.00582 (inactive). For the same compound, the NADPH fluorescence slope in experiment [5] was -5e-05 (inactive).

In the case of `CCN(C#N)c1nc(NC(C)C)nc(NC(C)C)n1`, the cell count in experiment [1] was 354. The inhibition was 3.3% (inactive) in experiment [1], -0.6% (inactive) in experiment [3], 0.243% (inactive) in experiment [7] and 9.55% (inactive) in experiment [8]. Also, the inhibition of aggregation in experiment [2] is 14.7% (inactive). Besides, the nuclei count was 100% in experiment [2] and 82.6% in experiment [3]. Besides, the fluorescence slope is -0.316 (inactive) in experiment [4] and 0.00491 (inactive) in experiment [6]. Further, the NADPH fluorescence slope in experiment [5] is -5.2e-05 (inactive).

Regarding `COc1ccc(N2C(=O)C(Cl)=C(Nc3c(C)n(C)n(-c4ccccc4)c3=O)C2=O)cc1`, the cell count in experiment [1] came out at 607. Also, the inhibition was -22.9% (inactive) in experiment [1], -23.5% (inactive) in experiment [3], 7.07% (inactive) in experiment [7] and 12.3% (inactive) in experiment [8]. Further, in experiment [2], the inhibition of aggregation is -20.7% (inactive). In addition, the nuclei count turned out to be 95.1% in experiment [2] and 102% in experiment [3]. Further, the values for the fluorescence slope in experiment [4] and in experiment [6] were -0.449 (inactive) and 0.00622 (inactive), respectively. Also, in experiment [5], the NADPH fluorescence slope is 3.3e-05 (inactive).
